Source: ChEMBL document CHEMBL1275449, “Potent in vitro antifungal activities of naturally occurring acetylenic acids” (Antimicrob Agents Chemother, 2008)
Active and inactive are the calls of the source.

How the values were obtained:
Format in all cases: functional, organism-based
Candida albicans [1] = assay: Antifungal activity against Candida albicans ATCC 14053 at 198.1 uM after 48 hrs by CLSI method
Candida albicans [2] = assay: Antifungal activity against Candida albicans ATCC 60193 at 198.1 uM after 48 hrs by CLSI method
Summary of the method: (§1)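 Candida inocula came from 24–72-h SD agar colonies suspended in saline. They were diluted by OD630 standard curve into RPMI 1640 (0.2% dextrose, 0.03% glutamine, 0.165 M MOPS, pH 7.0) to 1.5 × 10³ CFU/ml. Compounds were run as 11 twofold dilutions in 20% DMSO-saline, in duplicate, at 35°C for 48 h, with OD530 read before and after. Percent growth at the top concentration, IC50, MIC, and MFC (SD agar plating) were derived.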

Aspergillus fumigatus [3] = assay: Antifungal activity against Aspergillus fumigatus ATCC 90906 at 198.1 uM after 48 hrs by CLSI method
Aspergillus niger [4] = assay: Antifungal activity against Aspergillus niger ATCC 16404 at 198.1 uM after 48 hrs by CLSI method
Candida albicans [5] = assay: Antifungal activity against Fluconazole resistant Candida albicans isolate 1 at 187.7 uM after 48 hrs by CLSI method
Summary of the method: (§2)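 Candida in CLSI broth microdilution. Saline colony suspension set to 1.5 × 10³ CFU/ml (final) in MOPS-buffered RPMI 1640, pH 7.0. Test agent given as twofold serial dilutions in 20% DMSO-saline, duplicate wells. 35°C for 48 h. Growth read as OD530 before and after incubation. Percent inhibition scored at the highest test concentration.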

Candida tropicalis = assay: Antifungal activity against Candida tropicalis ATCC 750 at 187.7 uM after 48 hrs by CLSI method
Summary of the method: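 Yeast suspensions made from 3-5 colonies off 24-72 h SD agar plates in saline. They were diluted by OD630 standard curve in RPMI 1640 (0.2% dextrose, 0.03% glutamine, 0.165 M MOPS, pH 7.0) to 1.5 × 10³ CFU/ml. Twofold dilutions (11 concentrations, 20% DMSO-saline) run in duplicate. OD530 read before and after 35°C, 48 h. Line values are top test concentrations; no-growth endpoints give MIC/MFC.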

Aspergillus fumigatus [6] = assay: Antifungal activity against Aspergillus fumigatus ATCC 204305 at 187.7 uM after 48 hrs by CLSI method
Aspergillus niger [7] = assay: Antifungal activity against Aspergillus niger ATCC 16404 at 187.7 uM after 48 hrs by CLSI method
Trichophyton rubrum = assay: Antifungal activity against Trichophyton rubrum ATCC MYA-4438 at 187.7 uM after 5 days by CLSI method
Candida albicans [8] = assay: Antifungal activity against Candida albicans ATCC 32354 at 169.8 uM after 48 hrs by CLSI method; summary of the method: as §1
Candida albicans [9] = assay: Antifungal activity against Fluconazole resistant Candida albicans isolate 1 at 169.8 uM after 48 hrs by CLSI method; summary of the method: as §2
Pichia kudriavzevii [10] = assay: Antifungal activity against Candida krusei ATCC 6258 at 169.8 uM after 48 hrs by CLSI method; summary of the method: as §1
Aspergillus flavus [11] = assay: Antifungal activity against Aspergillus flavus ATCC 204304 at 169.8 uM after 48 hrs by CLSI method
Candida albicans [12] = assay: Antifungal activity against Candida albicans ATCC 14053 at 168.9 uM after 48 hrs by CLSI method
Aspergillus fumigatus [13] = assay: Antifungal activity against Aspergillus fumigatus ATCC 90906 at 168.9 uM after 48 hrs by CLSI method
[14] = tested on: Trichophyton mentagrophytes; assay: Antifungal activity against Trichophyton mentagrophytes ATCC MYA-4439 at 168.9 uM after 5 days by CLSI method
Candida albicans [15] = assay: Antifungal activity against Candida albicans ATCC 90028 at 9.4 uM after 48 hrs by CLSI method; summary of the method: as §2
Pichia kudriavzevii [16] = assay: Antifungal activity against Candida krusei ATCC 6258 at 9.4 uM after 48 hrs by CLSI method; summary of the method: as §2
Candida parapsilosis = assay: Antifungal activity against Candida parapsilosis ATCC 22019 at 9.4 uM after 48 hrs by CLSI method; summary of the method: as §2
Aspergillus flavus [17] = assay: Antifungal activity against Aspergillus flavus ATCC 204304 at 9.4 uM after 48 hrs by CLSI method
Summary of the method: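 Aspergillus growth on 1–6-week potato dextrose slants scraped and Miracloth-filtered. Inoculum sized by OD630 curve to 2.7 × 10⁴ CFU/ml (final) in 5% Alamar blue-RPMI 1640 (MOPS, pH 7.0). Duplicate twofold dilutions from 20% DMSO-saline. 35°C for 48 h. Fluorescence 544/590 nm read before and after. Percent inhibition taken at the highest test concentration.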

Measured: Activity

CCCCCCCCCC#CCCCCC(=O)O
inactive: Candida albicans [1] | Candida albicans [2] | Aspergillus fumigatus [3] | Aspergillus niger [4]

CCCCCCCCCCC#CCCCCC(=O)O
inactive: Candida albicans [5] | Candida tropicalis | Aspergillus fumigatus [6] | Aspergillus niger [7] | Trichophyton rubrum

CCCCCCCCCCCCC#CCCCCC(=O)O [6-NONADECYNOIC ACID]
inactive: Candida albicans [8] | Candida albicans [9] | Pichia kudriavzevii [10] | Aspergillus flavus [11]

CCCCCC#CCC#CCC#CCC#CCCCC(=O)O
inactive: Candida albicans [12] | Aspergillus fumigatus [13] | [14]

CC(=O)N1CCN(c2ccc(OCC3COC(Cn4ccnc4)(c4ccc(Cl)cc4Cl)O3)cc2)CC1 (stereo not given) [KETOCONAZOLE]
inactive: Candida albicans [15] | Pichia kudriavzevii [16] | Candida parapsilosis | Aspergillus flavus [17]
